Measurements reported in ChEMBL document CHEMBL5724801, “EUbOPEN Chemogenomics Library - Multiplex” (2024).
Values joined by “and” are separate entries in the source; they are usually repeats but may differ in a detail not shown here. Equal values may be shown once.

Assays:
Type in all cases: toxicity, cell-based
HEK-293T = assay: Multiplex assay against HEK293T; details: human
Method in brief: (§1)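 Cells were classed with CellPathfinder machine-learning gating, first as Hoechst high-intensity objects or normal cells, then (normal cells) as healthy, pyknosed or fragmented nuclei, and finally (pyknosed cells) as mitotic or apoptotic. Staining of live cells at seeding used Hoechst33342, BioTracker Green Microtubule Cytoskeleton Dye, MitoTracker Red and Annexin V Alexa Fluor 680, with imaging on a CQ1 microscope at 37°C and 5% CO2 after compound addition. Tubulin, mitochondrial-mass and membrane-permeability phenotypes are per cents of healthy-nucleus cells.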

Fibroblast = assay: Multiplex assay against human fibroblast; method in brief: as §1
U2OS = assay: Multiplex assay against U2OS; details: human; method in brief: as §1
[1] = 12 h, 1 µM, compound concentration 1 uM
[2] = 12 h, 10 µM, compound concentration 10 uM
[3] = 24 h, 1 µM, compound concentration 1 uM
[4] = 24 h, 10 µM, compound concentration 10 uM
[5] = 48 h, 1 µM, compound concentration 1 uM
[6] = 48 h, 10 µM, compound concentration 10 uM

## Nc1nc(CC(=O)Nc2ccc(CCNC[C@H](O)c3ccccc3)cc2)cs1 [MIRABEGRON]
HEK-293T; [1]
  Population Apoptotic (%): 22% and 55%
  Population Fragmented Nuclei (%): 5% and 8%
  Population Healthy Nuclei (%): 84% and 80%
  Population Hoechst High Intensity Objects (%): 5%
  Population Membrane Permeable-Phenotype (%): 0%
  Population Mitochondria Different-Phenotype (%): 45% and 56%
  Population Mitotic Cells (%): 77% and 44%
  Population Normal (%): 94%
  Population Pyknosed Nuclei (%): 10% and 11%
  Population Tubulin-Different-Phenotype (%): 19%
  Total Cell Count: 455 and 332
HEK-293T; [2]
  Population Apoptotic (%): 32% and 44%
  Population Fragmented Nuclei (%): 5% and 11%
  Population Healthy Nuclei (%): 77% and 74%
  Population Hoechst High Intensity Objects (%): 7% and 8%
  Population Membrane Permeable-Phenotype (%): 0%
  Population Mitochondria Different-Phenotype (%): 51% and 64%
  Population Mitotic Cells (%): 67% and 56%
  Population Normal (%): 92% and 91%
  Population Pyknosed Nuclei (%): 17% and 14%
  Population Tubulin-Different-Phenotype (%): 41% and 29%
  Total Cell Count: 423 and 388
HEK-293T; [3]
  Population Apoptotic (%): 28% and 27%
  Population Fragmented Nuclei (%): 10% and 8%
  Population Healthy Nuclei (%): 80% and 83%
  Population Hoechst High Intensity Objects (%): 2% and 3%
  Population Membrane Permeable-Phenotype (%): 0%
  Population Mitochondria Different-Phenotype (%): 30% and 41%
  Population Mitotic Cells (%): 71% and 72%
  Population Normal (%): 97% and 96%
  Population Pyknosed Nuclei (%): 9% and 7%
  Population Tubulin-Different-Phenotype (%): 14% and 13%
  Total Cell Count: 635 and 390
HEK-293T; [4]
  Population Apoptotic (%): 31% and 35%
  Population Fragmented Nuclei (%): 8% and 9%
  Population Healthy Nuclei (%): 77% and 82%
  Population Hoechst High Intensity Objects (%): 4% and 5%
  Population Membrane Permeable-Phenotype (%): 0%
  Population Mitochondria Different-Phenotype (%): 32% and 49%
  Population Mitotic Cells (%): 68% and 64%
  Population Normal (%): 95% and 94%
  Population Pyknosed Nuclei (%): 13% and 7%
  Population Tubulin-Different-Phenotype (%): 23%
  Total Cell Count: 552 and 524
HEK-293T; [5]
  Population Apoptotic (%): 18% and 28%
  Population Fragmented Nuclei (%): 13% and 17%
  Population Healthy Nuclei (%): 80% and 76%
  Population Hoechst High Intensity Objects (%): 1% and 0%
  Population Membrane Permeable-Phenotype (%): 1%
  Population Mitochondria Different-Phenotype (%): 14% and 21%
  Population Mitotic Cells (%): 81% and 71%
  Population Normal (%): 98% and 99%
  Population Pyknosed Nuclei (%): 5%
  Population Tubulin-Different-Phenotype (%): 10%
  Total Cell Count: 1141 and 662
HEK-293T; [6]
  Population Apoptotic (%): 26% and 28%
  Population Fragmented Nuclei (%): 12%
  Population Healthy Nuclei (%): 78% and 80%
  Population Hoechst High Intensity Objects (%): 3% and 2%
  Population Membrane Permeable-Phenotype (%): 0%
  Population Mitochondria Different-Phenotype (%): 25% and 30%
  Population Mitotic Cells (%): 73% and 71%
  Population Normal (%): 96% and 97%
  Population Pyknosed Nuclei (%): 8% and 6%
  Population Tubulin-Different-Phenotype (%): 16% and 15%
  Total Cell Count: 818 and 750
Fibroblast; [1]
  Population Apoptotic (%): 53% and 31%
  Population Fragmented Nuclei (%): 19% and 27%
  Population Healthy Nuclei (%): 62% and 52%
  Population Hoechst High Intensity Objects (%): 5% and 4%
  Population Membrane Permeable-Phenotype (%): 0% and 9%
  Population Mitochondria Different-Phenotype (%): 6% and 12%
  Population Mitotic Cells (%): 46% and 68%
  Population Normal (%): 94% and 95%
  Population Pyknosed Nuclei (%): 18% and 19%
  Population Tubulin-Different-Phenotype (%): 25% and 46%
  Total Cell Count: 164 and 189
Fibroblast; [2]
  Population Apoptotic (%): 46% and 30%
  Population Fragmented Nuclei (%): 15% and 31%
  Population Healthy Nuclei (%): 75% and 41%
  Population Hoechst High Intensity Objects (%): 3% and 5%
  Population Membrane Permeable-Phenotype (%): 0% and 1%
  Population Mitochondria Different-Phenotype (%): 4% and 3%
  Population Mitotic Cells (%): 53% and 69%
  Population Normal (%): 96% and 94%
  Population Pyknosed Nuclei (%): 9% and 27%
  Population Tubulin-Different-Phenotype (%): 19% and 45%
  Total Cell Count: 171 and 137
Fibroblast; [3]
  Population Apoptotic (%): 59% and 58%
  Population Fragmented Nuclei (%): 17% and 27%
  Population Healthy Nuclei (%): 64% and 57%
  Population Hoechst High Intensity Objects (%): 5%
  Population Membrane Permeable-Phenotype (%): 1% and 9%
  Population Mitochondria Different-Phenotype (%): 4% and 7%
  Population Mitotic Cells (%): 40% and 41%
  Population Normal (%): 94%
  Population Pyknosed Nuclei (%): 18% and 14%
  Population Tubulin-Different-Phenotype (%): 28% and 45%
  Total Cell Count: 156 and 179
Fibroblast; [4]
  Population Apoptotic (%): 53% and 55%
  Population Fragmented Nuclei (%): 15% and 29%
  Population Healthy Nuclei (%): 75% and 48%
  Population Hoechst High Intensity Objects (%): 2% and 4%
  Population Membrane Permeable-Phenotype (%): 0% and 4%
  Population Mitochondria Different-Phenotype (%): 4% and 6%
  Population Mitotic Cells (%): 46% and 44%
  Population Normal (%): 97% and 95%
  Population Pyknosed Nuclei (%): 8% and 21%
  Population Tubulin-Different-Phenotype (%): 24% and 44%
  Total Cell Count: 181 and 131
Fibroblast; [5]
  Population Apoptotic (%): 76% and 50%
  Population Fragmented Nuclei (%): 23% and 40%
  Population Healthy Nuclei (%): 60% and 52%
  Population Hoechst High Intensity Objects (%): 7% and 2%
  Population Membrane Permeable-Phenotype (%): 2% and 4%
  Population Mitochondria Different-Phenotype (%): 6% and 10%
  Population Mitotic Cells (%): 23% and 50%
  Population Normal (%): 92% and 97%
  Population Pyknosed Nuclei (%): 15% and 7%
  Population Tubulin-Different-Phenotype (%): 28% and 32%
  Total Cell Count: 176 and 195
Fibroblast; [6]
  Population Apoptotic (%): 64% and 75%
  Population Fragmented Nuclei (%): 18% and 39%
  Population Healthy Nuclei (%): 74% and 48%
  Population Hoechst High Intensity Objects (%): 4% and 3%
  Population Membrane Permeable-Phenotype (%): 0% and 6%
  Population Mitochondria Different-Phenotype (%): 4% and 6%
  Population Mitotic Cells (%): 35% and 25%
  Population Normal (%): 95% and 96%
  Population Pyknosed Nuclei (%): 7% and 12%
  Population Tubulin-Different-Phenotype (%): 21% and 51%
  Total Cell Count: 194 and 132
U2OS; [1]
  Population Apoptotic (%): 86% and 100%
  Population Fragmented Nuclei (%): 24% and 13%
  Population Healthy Nuclei (%): 62% and 74%
  Population Hoechst High Intensity Objects (%): 1% and 0%
  Population Membrane Permeable-Phenotype (%): 6% and 5%
  Population Mitochondria Different-Phenotype (%): 3% and 2%
  Population Mitotic Cells (%): 13% and 0%
  Population Normal (%): 98% and 99%
  Population Pyknosed Nuclei (%): 12%
  Population Tubulin-Different-Phenotype (%): 4% and 5%
  Total Cell Count: 240 and 107
U2OS; [2]
  Population Apoptotic (%): 86% and 66%
  Population Fragmented Nuclei (%): 18% and 21%
  Population Healthy Nuclei (%): 70% and 71%
  Population Hoechst High Intensity Objects (%): 1% and 0%
  Population Membrane Permeable-Phenotype (%): 6% and 7%
  Population Mitochondria Different-Phenotype (%): 2% and 3%
  Population Mitotic Cells (%): 13% and 33%
  Population Normal (%): 98% and 99%
  Population Pyknosed Nuclei (%): 11% and 6%
  Population Tubulin-Different-Phenotype (%): 4% and 1%
  Total Cell Count: 319 and 136
U2OS; [3]
  Population Apoptotic (%): 82% and 58%
  Population Fragmented Nuclei (%): 21% and 11%
  Population Healthy Nuclei (%): 70% and 79%
  Population Hoechst High Intensity Objects (%): 2% and 0%
  Population Membrane Permeable-Phenotype (%): 4% and 9%
  Population Mitochondria Different-Phenotype (%): 2% and 3%
  Population Mitotic Cells (%): 17% and 41%
  Population Normal (%): 97% and 99%
  Population Pyknosed Nuclei (%): 8% and 9%
  Population Tubulin-Different-Phenotype (%): 3% and 7%
  Total Cell Count: 289 and 125
U2OS; [4]
  Population Apoptotic (%): 86% and 76%
  Population Fragmented Nuclei (%): 17% and 20%
  Population Healthy Nuclei (%): 75% and 71%
  Population Hoechst High Intensity Objects (%): 1%
  Population Membrane Permeable-Phenotype (%): 5% and 9%
  Population Mitochondria Different-Phenotype (%): 3% and 5%
  Population Mitotic Cells (%): 13% and 23%
  Population Normal (%): 98%
  Population Pyknosed Nuclei (%): 7%
  Population Tubulin-Different-Phenotype (%): 3% and 4%
  Total Cell Count: 405 and 167
U2OS; [5]
  Population Apoptotic (%): 84% and 78%
  Population Fragmented Nuclei (%): 17% and 12%
  Population Healthy Nuclei (%): 72% and 74%
  Population Hoechst High Intensity Objects (%): 2%
  Population Membrane Permeable-Phenotype (%): 4% and 8%
  Population Mitochondria Different-Phenotype (%): 3%
  Population Mitotic Cells (%): 15% and 21%
  Population Normal (%): 97%
  Population Pyknosed Nuclei (%): 9% and 13%
  Population Tubulin-Different-Phenotype (%): 3% and 7%
  Total Cell Count: 394 and 179
U2OS; [6]
  Population Apoptotic (%): 87% and 70%
  Population Fragmented Nuclei (%): 14%
  Population Healthy Nuclei (%): 74% and 78%
  Population Hoechst High Intensity Objects (%): 2%
  Population Membrane Permeable-Phenotype (%): 5% and 3%
  Population Mitochondria Different-Phenotype (%): 2% and 3%
  Population Mitotic Cells (%): 12% and 29%
  Population Normal (%): 97%
  Population Pyknosed Nuclei (%): 10% and 7%
  Population Tubulin-Different-Phenotype (%): 2% and 1%
  Total Cell Count: 534 and 232
